UCH37 DUB inh: blocks the human deubiquitinase UCH37 | purified proteasome/UCH37, Ub-AMC cleavage fluorescence | Q9Y5K5 | 330,000 tested, 0.33% active | AID 588478 | inhibition, % (concentration not given with the values);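 active means mean inhibition over replicate wells above about 20%, limit read from the data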;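 further: 0% = compound-free wells with enzyme and 100% = wells lacking proteasome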
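Material: Human UCH37 enzyme supplied as purified proteasome complex | Schedule: 30 min compound-proteasome preincubation then 25 min substrate reaction, room temperature | Detection: AMC fluorescence from Ub-AMC cleavage, excitation 355 nm, emission 460 nm | Benchmarks: Wells without proteasome as full block, compound-free enzyme plus substrate as uninhibited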
FAS-TE inh: inhibitors of human fatty acid synthase thioesterase domain; P49327; recombinant FAS-TE, OMFH fluorogenic substrate, fluorescence endpoint; inhibition, % at 15 µM; 360,000 tested, 0.67% active;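 active means compounds whose normalised, plate-corrected inhibition of enzyme fluorescence in the single-dose primary screen is 50% or more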;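 further: 0% = DMSO with enzyme and 100% = substrate without enzyme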
Rtt109 HAT inh: blocks Candida albicans Rtt109/Vps75 acetyltransferase activity | Q5AAJ8 | inhibition, % at 34.9 µM | AID 540336 | 330,000 tested, 0.16% active | purified Rtt109/Vps75, ThioGlo CoA-SH fluorescence, 4 h;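 active means inhibition of at least 50% in every replicate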
Target sequence (Q5AAJ8 whole entry, looked up): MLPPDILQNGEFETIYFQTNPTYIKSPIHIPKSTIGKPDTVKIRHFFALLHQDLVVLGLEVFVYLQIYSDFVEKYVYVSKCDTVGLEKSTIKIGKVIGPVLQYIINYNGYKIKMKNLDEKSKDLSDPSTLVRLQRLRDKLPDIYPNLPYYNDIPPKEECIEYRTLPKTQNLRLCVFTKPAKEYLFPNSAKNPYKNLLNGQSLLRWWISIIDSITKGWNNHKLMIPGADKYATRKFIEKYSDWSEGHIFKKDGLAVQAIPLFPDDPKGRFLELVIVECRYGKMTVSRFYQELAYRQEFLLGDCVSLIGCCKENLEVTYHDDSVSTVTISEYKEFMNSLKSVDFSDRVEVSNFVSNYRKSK
M18AAP inhibitor: PfM18AAP enzyme inhibition; 290,000 tested, 1.2% active; AID 1822; inhibition, % at 7.35 µM; recombinant PfM18AAP, H-Glu-NHMec fluorogenic cleavage;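 active means inhibition above the campaign mean inhibition over all tested compounds plus 3 SD, cut at about 28% in these data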;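 further: 0% = plate median of test compound wells and 100% = 2 mM ZnCl2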
HDAC3 inh: blocks human histone deacetylase 3; recombinant HDAC3, fluorogenic peptide/trypsin coupled, fluorescence; inhibition, % at 8.3 µM; O15379; 320,000 tested, 0.15% active; in the data active means inhibition above about 26%, passing the limit was not always enough
ALR inh: human ALR oxidase inhibition via reduced H2O2. P55789. purified ALR, DTT oxidation, H2O2 HRP-luminol luminescence. inhibition, % (concentration not given with the values). 290,000 tested, 3.8% active;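 active means mean replicate inhibition above about 79%, with every replicate also reaching it, limit read from the data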
Target sequence (P55789 whole entry, looked up): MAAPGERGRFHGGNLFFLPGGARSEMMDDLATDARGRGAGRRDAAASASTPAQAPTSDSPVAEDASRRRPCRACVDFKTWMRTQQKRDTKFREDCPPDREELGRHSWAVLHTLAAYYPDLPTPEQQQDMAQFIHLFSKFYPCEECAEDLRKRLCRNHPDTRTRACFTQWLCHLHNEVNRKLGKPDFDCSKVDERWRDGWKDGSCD
* = called active by the depositor; ? = inconclusive; nt = no result shown. Most compounds without a hit are left out; they make up all but 4.6% or so of the library.

SMILES | UCH37 DUB inh | FAS-TE inh | Rtt109 HAT inh | M18AAP inhibitor | HDAC3 inh | ALR inh
CCN1C(=O)/C(=C/C=C2/Sc3ccc4ccccc4c3N2CCO)SC1=S | 6.6 | -4.1 | 9.1 | 50.2* | -1.7 | -2.4
Cn1c(SCC(=O)NC2CCCCC2)nnc1-c1ccncc1 | 4.3 | -4.7 | 2.7 | -4.2 | 0.4 | -10.9
CC(=NNC(=S)Nc1c(C)cccc1C)c1ccc(O)cc1 | 1.8 | nt | nt | nt | nt | nt
CC1=CC2=NC(=O)/C(=C/c3coc4ccc(Cl)cc4c3=O)C(=N)N2O1 | 4.6 | -17.5 | 0.3 | -2.7 | 5.8 | 97.2*
COC(C/C=C/C(=O)[C@H](C)OCc1ccccc1)OC | nt | -2.4 | -36.6 | nt | -1.9 | 87.4*
O=C(NC(=S)NNC(=O)c1cccs1)c1ccco1 | 1.6 | -7.2 | 2.2 | 23.4 | 4.8 | 97.1*
O=C(O)COc1ccccc1C=NNC(=O)CSc1nc2ccccc2n1Cc1ccc(Cl)cc1 | 2.2 | nt | nt | nt | nt | nt
COc1ccccc1/C=C/C=Nn1c(-c2n[nH]c3c2CCC3)n[nH]c1=S | 5.9 | nt | nt | nt | nt | nt
COc1ccccc1OCC(=O)Nc1nc(-c2ccc(S(=O)(=O)N3CCOCC3)cc2)cs1 | 4.8 | 49.4 | -1.7 | -4.9 | -4.5 | 22.2
CC(C)(C)OC(=O)N1CCC[C@H]1C(=O)NN=Cc1ccc2ncccc2c1 | 1.5 | nt | nt | nt | nt | nt
COc1ccc2[nH]c3c(Cl)ncnc3c2c1 | -12.1 | -7.4 | 5.3 | -3.3 | -1.5 | 46.5
CCCc1[nH][nH]c(=O)c1C(c1ccc(Br)cc1)C(C#N)C#N (centres undefined) | 5.4 | 8.8 | 5.4 | 5.8 | 9.8 | 94.5*
COC(=O)C/C=C/[C@@H](C)[C@@H](C=NOC[C@H]1O[C@H](c2ccccc2)C=C[C@@H]1Oc1ccc(OC)cc1)OC | 3.2 | nt | nt | nt | nt | nt
Cc1cc2nc(CS)[nH]c2cc1C | -13.1 | -23.3 | -1.4 | 3.9 | -3.3 | 98.8*
CN(Cc1ccon1)C(=O)c1ccc2nc(Cc3cccc(Cl)c3)oc2c1 | 4.3 | -5.8 | 8.4 | -8.6 | -3.4 | -1.5
O=C(CN1CCOc2ccccc21)NCc1ccccc1 | 1.3 | -3.9 | 0.2 | -5.1 | -5.2 | 98.4*
O=C1Cc2ccccc2Sc2cc(OCCCN3CCCCC3)ccc21 | -3.5 | -6.9 | -7.6 | -2.6 | -2.8 | -21.0
O=C(O)c1ccc(O)cc1O | 1.9 | -5.2 | -2.4 | nt | -4.1 | -19.4
COc1ccc(-n2c(SCC(=O)Nc3ccccc3C)nc(O)c(Cc3ccccc3)c2=O)cc1 | 0.0 | -3.7 | -11.1 | -13.7 | -3.8 | 88.3*
CN(C)S(=O)(=O)c1cccc(NC(=S)NN=Cc2ccc(O)c(O)c2O)c1 | 9.2 | nt | nt | nt | nt | nt
CCn1nc(C)cc1C(=O)Sc1ccc(C)cc1 | 6.2 | 16.3 | 0.8 | -8.5 | 7.7 | 98.3*
COc1ccc(S(=O)(=O)CC(=O)c2cc3cc(Br)ccc3oc2=O)cc1 | -1.2 | 1.1 | -2.2 | 28.8* | 0.1 | 18.9
COc1ccc(-n2sc3ccc(F)cc3c2=O)cc1 | 3.9 | -5.2 | 159.2* | nt | ? | 5.7
Cc1nc(NC(=O)CSc2nnnn2C)sc1C | 2.7 | -4.5 | 4.4 | 1.5 | -2.9 | -1.5
CCOc1ccc(CCNC(=O)CS(=O)Cc2nc(-c3ccc(C)cc3)oc2C)cc1OCC (centres undefined) | 1.3 | -3.4 | 9.3 | -7.1 | -4.1 | 98.3*
SMILES | UCH37 DUB inh | FAS-TE inh | Rtt109 HAT inh | M18AAP inhibitor | HDAC3 inh | ALR inh
CN(C)c1ccc(/C=N/NC(=O)c2ccccc2Cl)cc1 | nt | -5.9 | nt | 4.1 | 9.5 | 98.3*
CC(=NNc1ccc(C(F)(F)F)cn1)c1ccc(S(=O)(=O)NCc2ccco2)cc1 | 2.1 | nt | nt | nt | nt | nt
O=C(O)CC1S/C(=N/N=Cc2ccc(-c3ccc(Cl)c([N+](=O)[O-])c3)o2)NC1=O (centres undefined) | 18.8 | nt | nt | nt | nt | nt
CCc1ccc(NCc2ccc(OC)c(Cn3ccnc3)c2)cc1 | 0.6 | -8.8 | 11.9 | -3.7 | -1.6 | 80.5*
CC(=NNC(=O)c1nn(C)cc1Br)c1cccc(NC(=O)C(C)(C)C)c1 | 1.1 | nt | nt | nt | nt | nt
O=C(CSCc1ccccc1)Nc1ccc(S(=O)(=O)Nc2ncccn2)cc1 | 1.2 | -4.8 | 8.1 | 0.6 | -2.3 | 98.0*
CC(C)N(CCCNC(=O)c1ccc(N2CCCC2=O)cc1)Cc1ccccc1 | 0.7 | -5.3 | -0.2 | -3.7 | nt | -4.5
COCCCNC(=S)NN=Cc1ccccc1O | -35.1 | nt | nt | nt | nt | nt
N#Cc1ccc(C(=O)NN=Cc2cn(CC(=O)O)c3ccccc23)c(F)c1 | 13.1 | nt | nt | nt | nt | nt
O=C(c1ccc2nc(-c3ccco3)c(-c3ccco3)nc2c1)N1CCN(c2ccccc2)CC1 | -14.2 | 21.1 | -0.7 | 14.9 | nt | nt
CN(C)CCCN1c2ccccc2Sc2ccccc21 | 1.3 | 2.2 | 15.5 | 1.4 | -6.8 | 97.7*
Cc1cc(C)c(C(=O)N2CCCC(Nc3ccc(F)cc3)C2)o1 (centres undefined) | -2.4 | -1.7 | -2.1 | 5.3 | 2.1 | 98.8*
Cn1c(/N=C/c2c(O)ccc3ccccc23)nc2ccccc21 | nt | -2.9 | 1.5 | 3.0 | 1.2 | 91.3*
COCCn1c(SCC(=O)Nc2cccc(C)c2)nnc1C(C)C | 7.6 | -2.3 | 1.7 | 3.9 | -1.2 | nt
Nc1ccc(N2CCCCCC2)cc1 | nt | nt | nt | 13.9 | 1.3 | 98.5*
CC(=NNC(=O)CCCOc1ccc(Cl)cc1Cl)c1ccc(C)o1 | 6.6 | nt | nt | nt | nt | nt
CCOC(=O)N1CCN(C(=O)c2ccc3c(c2)N(Cc2ccc(F)cc2)CCS3)CC1 | -60.5 | 17.0 | 0.1 | 7.6 | nt | 97.6*
NC(=S)N/N=C/c1c[nH]c2ccccc12 | nt | -5.7 | 0.4 | 21.9 | 10.2 | 98.8*
CN1CC(=O)N(CC(=O)Nc2ccc(N(C)C)cc2)c2ccccc2C1=O | 1.1 | -8.0 | -10.9 | 8.9 | -1.6 | 98.9*
FC(F)(F)C1=CC(c2ccc(Cl)cc2)=NCCN1 | 12.1 | 0.1 | 6.2 | -8.8 | -2.6 | 98.9*
O=S(=O)(c1cc(O)ccc1O)c1cccc2c(S(=O)(=O)c3cc(O)ccc3O)cccc12 | nt | 5.8 | 10.0 | nt | -1.7 | 92.7*
Cc1ccc(C(=O)COC(=O)c2cnccn2)cc1 | 0.0 | -8.1 | 3.7 | -4.9 | -5.0 | -9.8
Cc1ccc(C(=O)Nn2cnnc2)cc1 | 1.3 | -6.9 | -2.4 | 28.9* | -7.4 | 20.4
CCOC(=O)c1c(C)n(C)c2ccc(OCC(O)CNC(CC)CO)cc12 (centres undefined) | 3.2 | -3.5 | ? | -0.1 | 8.3 | 0.4
CN(C)c1ccc(/C=N/OC(=O)Nc2ccccc2)cc1 | nt | 6.1 | -5.3 | 2.9 | 7.5 | 84.3*
SMILES | UCH37 DUB inh | FAS-TE inh | Rtt109 HAT inh | M18AAP inhibitor | HDAC3 inh | ALR inh
CC(C)C(C(=O)Nc1ccccc1F)N1C(=O)c2ccccc2C1=O (centres undefined) | 3.1 | 5.1 | 7.7 | nt | -1.2 | 13.0
COc1ccc(O[C@H]2C=C[C@@H](c3ccccc3)O[C@@H]2COC(=O)CCC(C)=NO[C@@H](C)c2cc(-c3c(C)cc(C)cc3C)no2)cc1 | 1.3 | nt | nt | nt | nt | nt
COc1ccc(NC2CCCN(C(=O)c3cc4ncccn4n3)C2)cc1 (centres undefined) | 3.1 | -2.8 | 0.2 | 12.8 | 1.2 | 99.7*
CC1CN(S(=O)(=O)c2cccc(-c3csc(-c4ccccc4)n3)c2)CC(C)O1 (centres undefined) | -1.4 | 33.3 | 0.1 | -2.3 | 13.2 | 98.1*
O=C(NC(=S)NNC(=O)[C@H]1C[C@@H]1c1ccccc1)c1ccc(F)cc1 | 1.0 | 0.5 | nt | 16.6 | -0.7 | 25.9
COc1ccc(-c2cc(C(=O)NN=Cc3cccnc3)c3ccccc3n2)c(OC)c1 | -7.6 | nt | nt | nt | nt | nt

Source: PubChem (several laboratories)
